Test results published in ChEMBL document CHEMBL3400037, “Bis-3-chloropiperidines containing bridging lysine linkers: Influence of side chain structure on DNA alkylating activity” (Bioorg Med Chem, 2015).
Calls of active or inactive are those of the source. The calls are words filed in the database; no cut-off is given here.

Columns and labels:
Escherichia coli [1] = experiment: Induction of Escherichia coli supercoiled plasmid pBR322 DNA cleavage at 0.5 uM after 3 hrs at 37 degC using ethidium bromide by gel electrophoresis
Summary of the method: (§1)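 Supercoiled pBR322 (3.5 nM) incubated with agent at 0.5, 5 or 50 µM in BPE buffer pH 7.4 for 3 h at 37 °C. Agent diluted fresh in water from DMSO stock. Products resolved on 1% agarose gel in 1× TAE and stained with ethidium bromide. Controls on gel were supercoiled, EcoRI-linearised and open circular plasmid markers. Chlorambucil at 50 µM was the reference agent.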

[2] = Induction of alkylation of 5'-FAM-labeled scrambled duplex oligonucleotide DNA (unknown origin) at guanine residues at 5 to 50 uM after 24 hrs by sequencing gel analysis
Escherichia coli [3] = experiment: Induction of Escherichia coli supercoiled plasmid pBR322 DNA cleavage at 0.5 uM to 50 uM after 3 hrs at 37 degC using ethidium bromide by gel electrophoresis
Summary of the method: (§2)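 Supercoiled pBR322 (3.5 nM) incubated with agent at 0.5, 5 or 50 µM for 3 h at 37 °C in bisphosphate–EDTA (BPE) buffer, pH 7.4; chlorambucil 50 µM as control. Dilutions freshly made in water from 8 mM DMSO stock. Forms resolved on 1% agarose in 1× TAE, ethidium bromide-stained; supercoiled, EcoRI-linearised and nicked open-circular plasmid as markers.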

Escherichia coli [4] = experiment: Induction of Escherichia coli supercoiled plasmid pBR322 DNA cleavage at 0.5 uM to 50 uM after 24 hrs using ethidium bromide by gel electrophoresis
Summary of the method: (§3)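 Supercoiled pBR322 (3.5 nM) exposed to agent at 24 h at ambient temperature in BPE buffer, pH 7.4; chlorambucil as control. Supercoiled, open-circular and linear forms separated by 1% agarose electrophoresis in 1× TAE, ethidium bromide-stained, with supercoiled, linear (EcoRI-cut) and nicked plasmid controls.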

Escherichia coli [5] = experiment: Induction of Escherichia coli supercoiled plasmid pBR322 DNA cleavage at 50 uM after 24 hrs using ethidium bromide by gel electrophoresis
Summary of the method: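 Supercoiled pBR322 (3.5 nM) incubated with agent in BPE buffer pH 7.4 at ambient temperature for 24 h. Products resolved on 1% agarose gel in 1× TAE and stained with ethidium bromide. Supercoiled, linear and open circular plasmid markers were run alongside.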

Escherichia coli [6] = experiment: Induction of Escherichia coli supercoiled plasmid pBR322 DNA cleavage at 50 uM after 3 hrs at 37 degC using ethidium bromide by gel electrophoresis; summary of the method: as §1
[7] = Reactive aziridinium ion formation in distilled water assessed as electrophilic aziridinium formation at 80 uM at 37 degC after 15 mins by ESI-MS analysis; assay type: physicochemical; settings: buffer, 0.25 h
Summary of the method: (§4)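 An 80 µM solution of agent in distilled water was kept at 37 °C. Aliquots were taken at 0, 15, 30, 45, 60 and 120 min, diluted with methanol and analysed by ESI-MS for hydroxyl-substituted and aziridinium ion species.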

Escherichia coli [8] = experiment: Induction of Escherichia coli supercoiled plasmid pBR322 DNA cleavage at 5 uM after 3 hrs at 37 degC using ethidium bromide by gel electrophoresis; summary of the method: as §1
[9] = Reactive aziridinium ion formation in distilled water assessed as dihydroxyl substituted product formation at 80 uM at 37 degC after 15 mins by ESI-MS analysis; assay type: physicochemical; settings: buffer, 0.25 h; summary of the method: as §4
Escherichia coli [10] = experiment: Binding affinity to Escherichia coli supercoiled plasmid pBR322 DNA at 50 uM after 24 hrs using ethidium bromide by gel electrophoresis; summary of the method: as §3
Escherichia coli [11] = experiment: Binding affinity to Escherichia coli supercoiled plasmid pBR322 DNA at 50 uM after 3 hrs at 37 degC using ethidium bromide by gel electrophoresis; summary of the method: as §2

SMILES	Activity (Escherichia coli [1])	Activity [2]	Activity (Escherichia coli [3])	also measured
CC1(C)CC(Cl)CN(CCCN2CC(Cl)CC(C)(C)C2)C1 (stereo not drawn)	Active	–	–	–
CC1(C)CC(Cl)CN(CCCC[C@@H](C(=O)OCCc2ccccc2)N2CC(Cl)CC(C)(C)C2)C1 (stereo partly drawn)	–	Active	Active	Activity (Escherichia coli [4]): Active
O=C(O)CCCc1ccc(N(CCCl)CCCl)cc1	–	–	–	Activity (Escherichia coli [5]): inactive; Activity (Escherichia coli [6]): inactive
CC1(C)CC(Cl)CN(CCCCCN2CC(Cl)CC(C)(C)C2)C1 (stereo not drawn)	Active	–	–	–
COC(=O)[C@H](CCCCN1CC(Cl)CC(C)(C)C1)N1CC(Cl)CC(C)(C)C1 (stereo partly drawn)	–	Active	Active	Activity [7]: Active; Activity (Escherichia coli [8]): Active; Activity [9]: Active; Activity (Escherichia coli [4]): Active
CC1(C)CC(Cl)CN(CCCCN2CC(Cl)CC(C)(C)C2)C1 (stereo not drawn)	Active	–	–	–
CC1(C)CC(Cl)CN(CCCC[C@@H](C(=O)Oc2cccc3ccccc23)N2CC(Cl)CC(C)(C)C2)C1 (stereo partly drawn)	–	Active	inactive	Activity (Escherichia coli [10]): Active; Activity (Escherichia coli [11]): Active
COc1ccc(OC(=O)[C@H](CCCCN2CC(Cl)CC(C)(C)C2)N2CC(Cl)CC(C)(C)C2)c2ccccc12 (stereo partly drawn)	–	Active	inactive	Activity (Escherichia coli [10]): Active; Activity (Escherichia coli [11]): Active
CC1(C)CC(Cl)CN(CCCC[C@@H](C(=O)OCCCc2ccccc2)N2CC(Cl)CC(C)(C)C2)C1 (stereo partly drawn)	–	Active	inactive	–
CC1(C)CC(Cl)CN(CCCC[C@@H](C(=O)OCc2ccccc2)N2CC(Cl)CC(C)(C)C2)C1 (stereo partly drawn)	–	Active	Active	Activity (Escherichia coli [4]): Active
CC1(C)CC(Cl)CN(CCCCCCN2CC(Cl)CC(C)(C)C2)C1 (stereo not drawn)	Active	–	–	–
